Compound activity from PubChem.
The list is not random: actives were taken first. Their share in the collection is about 2.3%.
Env fusion inh: HIV envelope-mediated fusion inhibition | AID 651610 | 360,000 tested, 1.1% active | HeLa-JRFL Env/CEM21 cell fusion, luciferase | inhibition, % at 12.3 µM;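 active = mean replicate inhibition score of at least 50 and every replicate individually at or above 50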;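 also: 0% = plate neutral controls and 100% = maraviroc near 300 nM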
F508del corr: correctors of CFTR F508del function in bronchial epithelial cells. CFBE cells, YFP halide quenching; stimulated with forskolin plus potentiator P3; % fluorescence drop versus neutral controls. activity (quench increase), % at 7.58 µM. 350,000 tested, 0.36% active. AID 720511;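 active = mean added fluorescence quench of at least 8% versus neutral control, with both replicates also reaching 8%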;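 also: cells transiently co-express mutant CFTR-F508del with the halide-sensitive YFP; corrector assay measuring rescue of mutant channel to the surface after 24 h compound exposure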
EWS-Fli block: inhibitors of EWS/Fli oncoprotein transcriptional activity; A673 NR0B1-luciferase reporter, viability-normalised; 350,000 tested, 0.67% active; inhibition, % at 12.6 µM; AID 651661;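 active = mean inhibition of at least 50% after viability correction, with every replicate also passing that limit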;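 also: firefly luciferase signal divided by Alamar Blue viability fluorescence both relative to DMSO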
PGC1a acetyl inh: PGC1a acetylation modulation, inhibitor mode. U2OS PGC1a acetylation, AlphaScreen anti-acetyl-lysine; with virally co-expressed GCN5 acetyltransferase. inhibition, % at 15.6 µM. 350,000 tested, 0.17% active. AID 651687;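 active = every replicate shows inhibition of at least 40%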;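 also: 0% = neutral control wells and 100% = positive control wells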
FN deposition inh: fibronectin deposition inhibition | AH1F fibroblasts, Alexa488-fibronectin deposition fluorescence, overnight | inhibition, % at 12.6 µM | 350,000 tested, 0.086% active | AID 743247;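 active = mean inhibition across replicates of 30% or more, regardless of how many single replicates reach that level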;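 also: positive control wells lacked labelled fibronectin entirely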
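Assay system: AH1F fibroblast monolayer, labelled fibronectin deposition. Amount: 10000 cells per well. Also added: labelled fibronectin 24 nM. Compound: single-point pinned compound. Incubation: cell attachment 1 h, compound and FN exposure overnight. Detection: fluorescence after three HBSS washes, excitation 485 nm, emission 525 nm. Read-out: inhibition of fibronectin deposition signal.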
PAX8 inh HTS: inhibitors of PAX8 transcriptional activity in RMG-I cells; RMG-I TPO-luciferase reporter, SteadyGlo, 24 h; inhibition, % at 12.6 µM; 360,000 tested, 1.2% active; AID 652154;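 active = mean replicate inhibition at least 60% with every replicate also reaching 60%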;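 also: luciferase light reporting Pax8 driven TPO promoter activity; plate controls were median of neutral control wells for no effect and mitoxantrone controls for full effect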
Numbers without * were called inactive; ? = inconclusive; nt = no result shown; [ ] = another dose, or the depositor's remark.

SMILES	Env fusion inh	F508del corr	EWS-Fli block	PGC1a acetyl inh	FN deposition inh	PAX8 inh HTS
CCOP(=O)(OCC)C(Nc1cccc(C(F)(F)F)c1)c1ccc(C)cc1 (stereo unspecified)	nt	0	10	-15	0	38
O=S(=O)(c1ccc(OCc2ccc(Br)cc2)cc1)N1CCOCC1	nt	19*	4	0	-8	0
C[C@H]1CCCCO[C@H](CN(C)C(=O)Nc2cccc3ccccc23)[C@@H](C)CN([C@@H](C)CO)C(=O)c2cc(NS(=O)(=O)c3ccccc3)ccc2O1	27[16.7 µM]	-5	27	-8	-5	72*
Cc1noc(C)c1S(=O)(=O)Nc1ccc2c(c1)C(=O)N([C@@H](C)CO)C[C@@H](C)[C@@H](CN(C)C(=O)CCC(F)(F)F)OCCCC[C@H](C)O2	1[16.7 µM]	0	-5	1	nt	22
CC(C)CC#Cc1ccc2c(c1)O[C@@H](CN(C)Cc1ccncc1)[C@H](C)CN([C@H](C)CO)S2(=O)=O	30[16.7 µM]	4	40	5	nt	92*
Cc1nc2c(-c3ccc(F)cc3)c(C)nn2c(C)c1CCC(=O)NC(C)CCc1ccco1 (stereo unspecified)	65*	-3	8	3	-7	31
CN1CCN(c2nc3c(c(=O)[nH]c(=O)n3C)n2Cc2cccc(Br)c2)CC1	-4	3	-1	0	4	-7
COc1ccc(CN(C)C[C@@H]2OCCCC[C@@H](C)Oc3ccc(NC(=O)Nc4ccc(C(F)(F)F)cc4)cc3C(=O)N([C@@H](C)CO)C[C@@H]2C)cc1	?	2	70*	22	nt	86*
CC1CC(C)CN(S(=O)(=O)c2ccc(Oc3ccc([N+](=O)[O-])cc3)cc2)C1 (stereo unspecified)	56*	nt	nt	-2	-6	nt
CCN(C[C@H]1N[C@@](C)(C(=O)OC)[C@H]2C(=O)N(Cc3ccccc3)C(=O)[C@@H]12)C(=O)c1ccc(C(C)(C)C)cc1	69*	-1	2	nt	13	-3
CCOc1ccc(S(=O)(=O)N2CCCCC2)cc1NC(=O)c1ccccc1	nt	12*	10	4	-5	-11
COc1ccc(S(=O)(=O)N2CCCCN3[C@H](CO)[C@H](c4ccc(C5=CCCC5)cc4)[C@H]3C2)cc1	nt	-1	9	-13	nt	5
C[C@@H]1CCCCO[C@@H](CN(C)Cc2ccc(C(F)(F)F)cc2)[C@@H](C)CN([C@@H](C)CO)C(=O)c2cc(NC(=O)Nc3ccc(C(F)(F)F)cc3)ccc2O1	27[16.7 µM]	1	-11	22	7	8
CC(C)NC(=O)Nc1cccc2c1O[C@H](CN(C)C(=O)NC(C)C)[C@H](C)CN(C)C2=O	nt	nt	nt	nt	-8	nt
C[C@H]1CN([C@@H](C)CO)S(=O)(=O)c2ccc(C#CC3CCCCC3)cc2O[C@@H]1CN(C)Cc1cccnc1	19[16.7 µM]	3	35	64*	nt	nt
O=C(/C=C/c1cccs1)N1CCC2(CC1)Oc1ccc(Cl)cc1C(=O)C21CC(c2cccnc2)=NO1 (stereo unspecified)	-121	0	10	-3	31*	34
Cc1cccc(NC(=O)C2CCN(S(=O)(=O)c3cccc4nsnc34)CC2)n1	16	nt	nt	-17	10	3
CS(=O)(=O)N1CCc2cc(-c3csc(NC(=O)Cc4cccs4)n3)ccc21	76*	nt	nt	-8	nt	nt
Cc1ccc2c(c1)[C@H]1[C@H](CO2)[C@H](c2ccccc2)[C@]2(C)C(=O)N(Cc3ccc(F)cc3)CC(=O)N12	62*	2	-9	-4	1	8
CCOc1ccc2c(c1)C(C)=CC(C)(C)N2S(=O)(=O)c1ccc(C)cc1	-32	2	24	-64	-46	82*
COc1cc(C=C2C(=O)C=CC2=O)ccc1O	-190	-3	46	nt	29	106*
COc1ccc(C(=O)NC(=S)Nc2cccc(S(=O)(=O)N3CCOCC3)c2)cc1	-21	5	29	nt	3	14
C[C@H]1CCCCO[C@H](CN(C)C(=O)Nc2ccc(C(F)(F)F)cc2)[C@@H](C)CN([C@@H](C)CO)C(=O)c2cc(NS(=O)(=O)c3cccs3)ccc2O1	32[16.7 µM]	-4	20	38	2	79*
COC(=O)Nc1nc2ccc(C(=O)c3cccs3)cc2[nH]1	0	-4	64*	-10	-13	64*
Cc1ccc(S(=O)(=O)Nc2ccc3c(c2)CC(=O)N([C@H](C)CO)C[C@@H](C)[C@@H](CN(C)S(=O)(=O)c2ccccc2)O3)cc1	18[16.7 µM]	1	-2	2	3	7
SMILES	Env fusion inh	F508del corr	EWS-Fli block	PGC1a acetyl inh	FN deposition inh	PAX8 inh HTS
C[C@@H]1CCCCO[C@@H](CN(C)C(=O)NC2CCCCC2)[C@@H](C)CN([C@H](C)CO)C(=O)c2cc(NS(=O)(=O)c3ccc(Cl)cc3)ccc2O1	-53[16.7 µM]	1	30	10	0	-20
CC(C)NC(=O)N(C)C[C@@H]1Oc2ncccc2C(=O)N(C)C[C@H]1C	nt	nt	nt	nt	0	nt
C[C@@H]1CN([C@H](C)CO)S(=O)(=O)c2ccc(-c3ccccc3)cc2O[C@@H]1CN(C)Cc1ccccc1	65*[16.7 µM]	0	21	-12	8	nt
Cc1ccccc1NC(=O)C(Cl)=C(Cl)Cl	39	6	17	-23	8	94*
O=C(CCl)N(Cc1ccccc1)c1ccccc1	26	-1	73*	nt	nt	108*
O=C(NN=C1CCCC1)c1[nH]c2ccc(Br)cc2c1-c1ccccc1	-1	2	16	nt	12	0
C[C@@H]1CN([C@H](C)CO)S(=O)(=O)c2ccc(-c3ccc(C#N)cc3)cc2O[C@@H]1CN(C)Cc1cccc(F)c1	22[16.7 µM]	6	24	31	nt	86*
C[C@H](CO)N1C[C@H](C)[C@H](CN(C)C(=O)c2ccncc2)OCCCC[C@H](C)Oc2ccc(NC(=O)C3CCCCC3)cc2C1=O	5[16.7 µM]	-5	-12	12	nt	-6
COc1ccc(C(=O)NCCN(C)C)c2nc3ccccc3cc12	-200	15*	45	-1	-3	-11
COc1ccc(-c2nc(-c3cccc(C)c3)no2)cc1OC	nt	10*	-106	4	nt	nt
N#C[C@@H]1[C@@H](c2ccccc2-c2ccccc2F)[C@H](CO)N1C(=O)C1CCOCC1	nt	-2	11	0	0	8
COc1ccc(N2CCN(C(=O)c3ccc(CS(=O)c4cccc(C)c4)o3)CC2)cc1 (stereo unspecified)	10	-1	nt	-3	2	28
O=C(C[C@H]1CC[C@@H](NC(=O)CN2CCOCC2)[C@H](CO)O1)NC1CCCCC1	-6[16.7 µM]	-1	12	8	-3	-16
Cc1ccc2c(CC(=O)OCC(=O)Nc3ccc(Cl)cn3)coc2c1	-19	nt	7	nt	1	119*
C[C@H](CO)N1C[C@H](C)[C@H](CN(C)S(=O)(=O)c2ccccc2)OCCCC[C@H](C)Oc2ccc(NS(=O)(=O)c3ccc(F)cc3)cc2C1=O	39[16.7 µM]	1	2	-9	-3	63*
COc1cccc(-c2cnc3c(c2)C(=O)N([C@@H](C)CO)C[C@H](C)[C@H](CN(C)Cc2ccncc2)O3)c1	3[16.7 µM]	4	5	0	2	nt
CC(=O)c1cccc(-c2ccc3c(c2)C(C)(Cc2ccccc2F)C(=O)N3)c1 (stereo unspecified)	5	-6	8	nt	nt	14
Cc1cc(Br)cn2c(Cc3cccc(F)c3)c(-c3ccc(F)cc3)nc12	21	-1	3	nt	15	-13
